According to ChEMBL document CHEMBL3596131, “Discovery of a novel trans-1,4-dioxycyclohexane GPR119 agonist series” (Bioorg Med Chem Lett, 2015):

How the values were obtained:
[1] = molecular target: T1, Glucose-dependent insulinotropic receptor (Homo sapiens, UniProt Q8TDV5); test: Agonist activity at human GPR119 by serum shift assay
T1 sequence (Q8TDV5 whole entry): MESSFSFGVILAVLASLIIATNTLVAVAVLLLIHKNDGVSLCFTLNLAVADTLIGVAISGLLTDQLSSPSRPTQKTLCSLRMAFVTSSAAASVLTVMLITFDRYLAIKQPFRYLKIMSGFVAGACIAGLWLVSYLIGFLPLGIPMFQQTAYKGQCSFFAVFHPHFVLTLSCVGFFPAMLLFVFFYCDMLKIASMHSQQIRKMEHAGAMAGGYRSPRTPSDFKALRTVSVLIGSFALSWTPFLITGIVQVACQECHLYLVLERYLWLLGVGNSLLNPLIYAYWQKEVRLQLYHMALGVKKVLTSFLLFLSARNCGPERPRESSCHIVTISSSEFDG
In short: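 HTRF cAMP read-out with cells plated overnight; growth medium swapped for fetal bovine serum-containing medium. Compounds serially diluted in DMSO, then in PBS with IBMX and 0.1% BSA to 2× concentration (1% DMSO) before addition. Potency compared with and without serum.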

[2] = molecular target: T2, Uncharacterized protein (Canis lupus familiaris) (UniProt A0A8C0THM6); test: Agonist activity at canine GPR119 by HTRF cAMP assay relative to AR231453
T2 sequence (whole entry): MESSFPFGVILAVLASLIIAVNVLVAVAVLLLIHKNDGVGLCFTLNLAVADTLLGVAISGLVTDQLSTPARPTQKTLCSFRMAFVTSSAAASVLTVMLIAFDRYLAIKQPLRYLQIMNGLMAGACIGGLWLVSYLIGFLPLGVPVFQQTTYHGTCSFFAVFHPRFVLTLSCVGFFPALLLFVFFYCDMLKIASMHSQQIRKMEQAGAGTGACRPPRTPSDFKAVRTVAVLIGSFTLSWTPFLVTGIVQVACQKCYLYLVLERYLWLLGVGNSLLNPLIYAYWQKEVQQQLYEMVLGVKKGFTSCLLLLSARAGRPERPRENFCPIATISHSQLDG

[3] = Agonist activity at monkey GPR119 by HTRF cAMP assay; parameters: species or system Macaca mulatta
[4] = molecular target: T3, Glucose-dependent insulinotropic receptor (Mus musculus, UniProt Q7TQP3); test: Agonist activity at mouse GPR119 by HTRF cAMP assay; format: functional
T3 sequence (Q7TQP3 whole entry): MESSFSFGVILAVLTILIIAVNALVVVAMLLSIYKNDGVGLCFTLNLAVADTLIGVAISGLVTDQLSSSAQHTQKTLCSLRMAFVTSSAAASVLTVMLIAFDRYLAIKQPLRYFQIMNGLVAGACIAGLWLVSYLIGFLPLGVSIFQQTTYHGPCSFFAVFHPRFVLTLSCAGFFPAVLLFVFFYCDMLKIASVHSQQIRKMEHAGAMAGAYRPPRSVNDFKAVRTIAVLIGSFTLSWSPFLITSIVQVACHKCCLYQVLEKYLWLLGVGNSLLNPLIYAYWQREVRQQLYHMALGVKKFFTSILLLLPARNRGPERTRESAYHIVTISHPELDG

[5] = Half life in human hepatocytes; format: ADME, cell-based, Hepatocyte
[6] = Plasma protein binding in mouse; format: ADME, organism-based; conditions: read-out: PPB (converted)
[7] = Volume of distribution at steady state in Sprague-Dawley rat at 2 mg/kg, iv and po; format: ADME, organism-based; conditions: in vivo, read-out: Vdss
In short: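 Male Sprague-Dawley rats received 2 mg/kg intravenously or 2 mg/kg orally in 20% hydroxypropyl-β-cyclodextrin. Steady-state volume of distribution was taken from the plasma pharmacokinetic profile and reported in L/kg.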

[8] = Plasma concentration in Sprague-Dawley rat at 2 mg/kg, po measured at 2 hrs; format: ADME, organism-based
In short: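 Abbreviated CNS study in male SD rats given 2 mg/kg orally in 20% hp-β-CD; brain (ng/g) and plasma (ng/mL) levels sampled at 2 h post-dose, brain/plasma ratio calculated.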

Mus musculus = test: Antidiabetic activity in normoglycemic 129SVE mouse assessed as suppression of plasma glucose AUC at 1 to 10 mg/kg, po administered 30 mins prior to glucose challenge measured over 120 mins by OGTT relative to vehicle-treated control; format: functional
Rattus norvegicus [9] = test: Antidiabetic activity in Zucker diabetic fatty rat assessed as suppression of plasma glucose AUC at 10 mg/kg administered 60 mins prior to glucose challenge by OGTT relative to vehicle-treated control; format: functional
Rattus norvegicus [10] = test: Antidiabetic activity in Zucker diabetic fatty rat assessed as decrease in HbA1C level at 1 mg/kg, qd administered over 4 weeks measured on day 28 post last dose relative to vehicle-treated control; format: functional; parameters: scale not given: the % may be the effect or the level left
In short: (§1)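 Chronic study in ZDF rats: once-daily dosing at 1, 3 or 10 mg/kg for 4 weeks, vehicle 0.5% methylcellulose; fed glucose and body weight tracked at dosing times, HbA1c measured on day 28 relative to vehicle.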

Rattus norvegicus [11] = test: Antidiabetic activity in Zucker diabetic fatty rat assessed as decrease in HbA1C level at 10 mg/kg, qd administered over 4 weeks measured on day 28 post last dose relative to vehicle-treated control; format: functional; parameters: scale not given: the % may be the effect or the level left; in short: as §1
Rattus norvegicus [12] = test: Antidiabetic activity in Zucker diabetic fatty rat assessed as decrease in HbA1C level administered as qd over 4 weeks measured on day 28 post last dose; format: functional, organism-based; in short: as §1
Rattus norvegicus [13] = test: Toxicity in Zucker diabetic fatty rat assessed as effect on body weight at 1 to 10 mg/kg, qd administered over 4 weeks measured during compound dosing; format: organism-based; conditions: in vivo, 672 h; in short: as §1
[14] = molecular target: Voltage-gated inwardly rectifying potassium channel KCNH2 (Homo sapiens, UniProt Q12809); test: Inhibition of human ERG by patch clamp assay
Sequence of Voltage-gated inwardly rectifying potassium channel KCNH2 (Q12809 whole entry): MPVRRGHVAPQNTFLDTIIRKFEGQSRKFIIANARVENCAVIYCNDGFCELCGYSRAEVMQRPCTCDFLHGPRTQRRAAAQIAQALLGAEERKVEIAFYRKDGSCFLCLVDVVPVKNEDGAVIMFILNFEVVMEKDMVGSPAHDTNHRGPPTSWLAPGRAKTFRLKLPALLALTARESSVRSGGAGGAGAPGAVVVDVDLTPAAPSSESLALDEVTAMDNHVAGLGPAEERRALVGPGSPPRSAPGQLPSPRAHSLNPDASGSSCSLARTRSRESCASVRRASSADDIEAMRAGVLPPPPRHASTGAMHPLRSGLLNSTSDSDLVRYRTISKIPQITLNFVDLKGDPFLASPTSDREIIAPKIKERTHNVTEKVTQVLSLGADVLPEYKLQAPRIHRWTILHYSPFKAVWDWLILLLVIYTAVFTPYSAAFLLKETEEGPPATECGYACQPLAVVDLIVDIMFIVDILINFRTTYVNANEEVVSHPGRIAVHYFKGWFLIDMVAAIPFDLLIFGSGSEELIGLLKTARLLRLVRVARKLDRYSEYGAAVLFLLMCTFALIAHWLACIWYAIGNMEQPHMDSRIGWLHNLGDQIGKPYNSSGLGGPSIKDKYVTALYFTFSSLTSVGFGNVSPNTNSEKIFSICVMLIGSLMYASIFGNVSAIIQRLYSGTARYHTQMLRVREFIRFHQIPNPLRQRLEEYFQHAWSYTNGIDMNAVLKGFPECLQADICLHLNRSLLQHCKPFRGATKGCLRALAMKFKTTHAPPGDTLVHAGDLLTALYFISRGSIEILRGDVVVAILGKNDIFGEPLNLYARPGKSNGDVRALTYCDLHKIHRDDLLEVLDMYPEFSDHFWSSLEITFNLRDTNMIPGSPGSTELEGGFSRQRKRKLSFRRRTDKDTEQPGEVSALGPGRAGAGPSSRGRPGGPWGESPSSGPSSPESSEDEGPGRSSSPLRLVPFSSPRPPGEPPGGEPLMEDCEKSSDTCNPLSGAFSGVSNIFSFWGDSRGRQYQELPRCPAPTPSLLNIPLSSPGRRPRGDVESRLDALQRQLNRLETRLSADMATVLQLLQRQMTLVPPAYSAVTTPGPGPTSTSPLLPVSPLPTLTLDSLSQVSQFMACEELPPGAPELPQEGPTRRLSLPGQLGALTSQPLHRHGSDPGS

Cytochrome P450 2C9 = Cytochrome P450 2C9 (Homo sapiens, UniProt P11712); test: Inhibition of CYP2C9 in human liver microsomes; format: ADME
Sequence of Cytochrome P450 2C9 (P11712 whole entry): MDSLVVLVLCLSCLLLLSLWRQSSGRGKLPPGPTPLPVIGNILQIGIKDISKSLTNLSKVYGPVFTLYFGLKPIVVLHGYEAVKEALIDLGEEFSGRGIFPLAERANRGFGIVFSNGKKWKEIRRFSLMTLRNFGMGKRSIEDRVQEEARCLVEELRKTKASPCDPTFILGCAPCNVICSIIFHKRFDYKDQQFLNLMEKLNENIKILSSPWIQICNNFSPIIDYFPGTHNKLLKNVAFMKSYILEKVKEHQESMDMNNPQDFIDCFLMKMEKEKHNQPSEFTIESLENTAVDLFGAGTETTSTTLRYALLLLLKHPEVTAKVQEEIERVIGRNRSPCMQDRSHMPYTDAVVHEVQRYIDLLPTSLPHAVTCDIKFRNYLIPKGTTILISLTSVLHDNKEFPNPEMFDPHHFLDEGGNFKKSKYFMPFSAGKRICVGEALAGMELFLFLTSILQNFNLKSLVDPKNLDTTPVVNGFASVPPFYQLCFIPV

Cytochrome P450 2C19 = Cytochrome P450 2C19 (Homo sapiens, UniProt P33261); test: Inhibition of CYP2C19 in human liver microsomes; format: ADME
Sequence of Cytochrome P450 2C19 (P33261 whole entry): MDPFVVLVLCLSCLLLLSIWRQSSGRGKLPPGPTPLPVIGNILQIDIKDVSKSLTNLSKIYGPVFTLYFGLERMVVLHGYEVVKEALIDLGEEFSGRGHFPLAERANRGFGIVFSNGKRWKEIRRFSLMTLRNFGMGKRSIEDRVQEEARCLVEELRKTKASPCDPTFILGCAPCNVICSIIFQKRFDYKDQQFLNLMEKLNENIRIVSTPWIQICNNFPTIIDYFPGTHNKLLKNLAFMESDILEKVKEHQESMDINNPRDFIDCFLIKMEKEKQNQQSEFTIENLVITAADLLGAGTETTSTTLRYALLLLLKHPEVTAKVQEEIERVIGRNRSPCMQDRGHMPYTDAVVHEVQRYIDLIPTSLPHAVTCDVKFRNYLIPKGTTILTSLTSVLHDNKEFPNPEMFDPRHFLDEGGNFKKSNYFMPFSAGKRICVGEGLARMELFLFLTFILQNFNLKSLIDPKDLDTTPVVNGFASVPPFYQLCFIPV

Cytochrome P450 1A2 = molecular target: T4, Cytochrome P450 1A2 (Homo sapiens, UniProt P05177); test: Inhibition of CYP1A2 in human liver microsomes; format: ADME
T4 sequence (P05177 whole entry): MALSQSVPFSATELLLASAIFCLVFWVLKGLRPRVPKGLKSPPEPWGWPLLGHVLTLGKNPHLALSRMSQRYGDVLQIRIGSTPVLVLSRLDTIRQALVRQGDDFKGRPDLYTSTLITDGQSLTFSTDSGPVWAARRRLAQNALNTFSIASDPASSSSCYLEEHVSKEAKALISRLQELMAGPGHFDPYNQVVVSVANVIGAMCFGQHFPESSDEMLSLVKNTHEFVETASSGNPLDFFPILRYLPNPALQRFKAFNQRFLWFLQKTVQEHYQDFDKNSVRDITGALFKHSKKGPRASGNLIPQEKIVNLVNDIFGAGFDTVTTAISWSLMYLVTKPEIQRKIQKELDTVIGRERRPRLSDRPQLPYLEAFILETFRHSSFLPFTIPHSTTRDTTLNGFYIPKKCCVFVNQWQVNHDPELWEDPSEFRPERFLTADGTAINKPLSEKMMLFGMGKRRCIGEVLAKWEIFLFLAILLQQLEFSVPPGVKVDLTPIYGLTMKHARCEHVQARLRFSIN

Cytochrome P450 2D6 = Cytochrome P450 2D6 (Homo sapiens, UniProt P10635); test: Inhibition of CYP2D6 in human liver microsomes; format: ADME
Sequence of Cytochrome P450 2D6 (P10635 whole entry): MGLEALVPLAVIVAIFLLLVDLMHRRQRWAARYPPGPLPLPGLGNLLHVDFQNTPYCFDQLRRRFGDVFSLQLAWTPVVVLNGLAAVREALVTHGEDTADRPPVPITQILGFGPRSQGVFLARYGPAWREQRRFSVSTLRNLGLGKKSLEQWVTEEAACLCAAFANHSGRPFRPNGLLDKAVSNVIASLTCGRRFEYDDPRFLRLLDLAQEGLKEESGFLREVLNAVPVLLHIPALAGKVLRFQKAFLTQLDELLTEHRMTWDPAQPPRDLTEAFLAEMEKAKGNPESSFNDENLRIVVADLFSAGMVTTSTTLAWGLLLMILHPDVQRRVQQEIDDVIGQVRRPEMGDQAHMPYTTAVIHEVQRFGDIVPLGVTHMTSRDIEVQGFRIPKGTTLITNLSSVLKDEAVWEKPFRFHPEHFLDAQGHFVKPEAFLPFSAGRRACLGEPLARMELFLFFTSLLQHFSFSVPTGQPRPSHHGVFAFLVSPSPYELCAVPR

EC50 [1]: 38 nM
Emax [2]: 144%
EC50 [3]: 3.4 nM
EC50 [4]: 20.5 nM
half-life [5]: > 2 h
fraction unbound [6]: 0.065
Vd [7]: 2.94 L/kg
concentration at 2 h [8]: 841 ng/mL
INH (Cytochrome P450 2C9): 27.5 µM
INH (Cytochrome P450 2C19): 23.4 µM
INH (Cytochrome P450 1A2): > 50 µM
INH (Cytochrome P450 2D6): > 50 µM
SMILES: C[C@@H](OC(=O)N1CCC(O[C@H]2CC[C@H](Oc3cnc(S(C)(=O)=O)cn3)CC2)CC1)C(F)(F)F
Activity (Mus musculus): 40%
Activity (Rattus norvegicus [9]): 58%
Activity (Rattus norvegicus [10]): 1.63%
Activity (Rattus norvegicus [11]): 2.58%
Activity (Rattus norvegicus [12]): Dose-dependent effect
Activity (Rattus norvegicus [13]): Non-toxic
IC50 [14]: > 30000 nM
